# Active and inactive are the calls of the source. The rule behind the calls is not given here.
# Legend:
# [1] = biological target: GABA-A receptor; anion channel (Rattus norvegicus) (UniProt O09028+P15431+P18506+P18508+P19969+P20236+P23574+P23576+P28471+P28473+P30191+P62813+P63079+P63138+Q91ZM7+Q9ES14); experiment: Displacement of [3H]flunitrazepam from GABAA receptor in rat brain extract at 10 uM relative to control; assay type: tissue-based
# HEK293 = experiment: Cytotoxicity against HEK293 cells assessed as lethal dose measured after 18 hrs by CellTiter-Glo assay; assay type: functional; details: Homo sapiens, read-out: LD50 (the source's name)
# Outline: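 HEK293T cells grown in DMEM/high glucose with NEAA, HEPES, pen/strep, 10% heat-inactivated FBS. Plated 15,000 cells/well, then 4 h at 37 °C, 5% CO2. Compound added as 1:3 serial dilutions, top final concentration 300 µM. After 18 h, read luminescence by CellTiter-Glo. DMSO negative control, aminoketone positive control. Three independent experiments in quadruplicate, variable-slope nonlinear regression.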
# [2] = Aqueous solubility of the compound at […] under shaking condition for 24 hrs by UV absorbance based analysis; assay type: physicochemical; details: for solubility: buffer, 24 h; for solubility at 24 h: aqueous
# [3] = Metabolic stability in human liver S9 fraction assessed as parent compound remaining at 10 uM measured after 120 mins in presence of NADPH by LC-MS/MS analysis; assay type: ADME, subcellular; details: for remaining at 2 h, 10 µM: liver S9 fraction, read-out: Stability
# Mus musculus = experiment: Induction of bronchodilation in A/J mouse assessed as reduction in sRaw values at 7.2 mg/kg administered as nebulized compound; assay type: functional, organism-based
# Outline: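 Female A/J mice, no allergen sensitization, trained 5 days in a double-chamber plethysmograph while conscious. Compound nebulized in PBS at 7.2 mg/kg, then five nebulized methacholine challenges (in water). Each nebulization under 1 min, 3 min recording, 1 min pause. sRaw calculated per interval. n = 12, two-way repeated-measures ANOVA against vehicle.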
# [4] = Metabolic stability in mouse liver S9 fraction assessed as parent compound remaining at 10 uM measured after 120 mins in presence of UDP-glucuronic acid by LC-MS/MS analysis; assay type: ADME, subcellular; details: read-out: Stability
# Outline: (§1)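 Liver S9 (human or mouse), protein 0.5 mg/mL, compound 10 µM (from 1 mM DMSO stock), phosphate buffer pH 7.4, […], alamethicin 0.0225 mg/mL final. Preincubated 5 min at 37 °C, then S9 added. Aliquots at 0 and 120 min quenched in cold methanol with 5 µM 4,5-diphenylimidazole internal standard. Parent remaining from LC-MS/MS peak-area ratio. Two independent assays in triplicate (n = 6).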
# [5] = Metabolic stability in human liver S9 fraction assessed as parent compound remaining at 10 uM measured after 120 mins in presence of UDP-glucuronic acid by LC-MS/MS analysis; assay type: ADME, subcellular; details: read-out: Stability; outline: as §1
# [6] = biological target: GABA-A receptor; anion channel; experiment: Displacement of [3H]flunitrazepam from GABAA receptor in rat brain extract; assay type: tissue-based
# [7] = Inhibition of sensorimotor coordination in Swiss Webster mouse at 40 mg/kg, po measured after 10 to 30 mins by rotarod analysis; assay type: toxicity, organism-based; details: in vivo, time 10-30 min
# Outline: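 Female Swiss Webster mice, 10 weeks old, trained on rotarod at 15 rpm for 3 min. Single oral gavage, 100 µL, in 2.5% PEG400/97.5% 2% HPMC. Tested 3 min at 10, 30 and 60 min after dosing; fall time recorded at second fall. n = 12, two-way repeated-measures ANOVA with Bonferroni posttest.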
# [8] = Metabolic stability in mouse liver S9 fraction assessed as parent compound remaining at 10 uM measured after 120 mins in presence of NADPH by LC-MS/MS analysis; assay type: ADME, subcellular; details: read-out: Stability
# Trachea = experiment: Induction of smooth muscle relaxation in Hartley guinea pig trachea ring assessed as reduction in substance P induced smooth muscle constriction at 25 uM measured after 30 mins; assay type: functional, tissue-based; details: Cavia porcellus
structure (smiles),measurement,setting,value
CCOC(=O)c1ncn2c1C1(CCCCC1)N=C(c1ccccc1F)c1cc(Br)ccc1-2,Activity,[1],74%
same,CC50,HEK293,96 µM
same,solubility,[2],141 µM
CCC1N=C(c2ccccc2F)c2cc(Br)ccc2-n2cnc(C(=O)O)c21 (racemic),"remaining at 2 h, 10 µM",[3],119%
same,Activity,[1],102%
same,Activity,Mus musculus,Active
same,"remaining at 2 h, 10 µM",[4],114%
same,"remaining at 2 h, 10 µM",[5],111%
same,CC50,HEK293,> 300 µM
same,IC50,[6],145 µM
same,solubility at 24 h,[2],77600 µM
same,Activity,[7],Non-Toxic
same,"remaining at 2 h, 10 µM",[8],108%
CC1(C)N=C(c2ccccc2F)c2cc(Br)ccc2-n2cnc(C(=O)O)c21,"remaining at 2 h, 10 µM",[3],106%
same,Activity,[1],74%
same,Activity,Mus musculus,inactive
same,"remaining at 2 h, 10 µM",[4],107%
same,"remaining at 2 h, 10 µM",[5],111%
same,CC50,HEK293,> 300 µM
same,solubility,[2],4400 µM
same,Activity,[7],Non-Toxic
same,"remaining at 2 h, 10 µM",[8],106%
CCOC(=O)c1ncn2c1C(CC)N=C(c1ccccc1F)c1cc(Br)ccc1-2 (racemic),Activity,[1],61%
same,CC50,HEK293,> 300 µM
same,IC50,[6],175 µM
same,solubility at 24 h,[2],417 µM
O=C(O)c1ncn2c1C1(CC1)N=C(c1ccccc1F)c1ccccc1-2,"remaining at 2 h, 10 µM",[3],106%
same,Activity,[1],74%
same,Activity,Mus musculus,Active
same,Activity,Trachea,Active
same,"remaining at 2 h, 10 µM",[4],99%
same,"remaining at 2 h, 10 µM",[5],96%
same,CC50,HEK293,> 300 µM
same,solubility,[2],15100 µM
same,Activity,[7],Non-Toxic
same,"remaining at 2 h, 10 µM",[8],108%
O=C(O)c1ncn2c1C1(CCCCC1)N=C(c1ccccc1F)c1cc(Br)ccc1-2,"remaining at 2 h, 10 µM",[3],107%
same,Activity,[1],24%
same,Activity,Mus musculus,inactive
same,Activity,Trachea,Active
same,"remaining at 2 h, 10 µM",[4],78%
same,"remaining at 2 h, 10 µM",[5],106%
same,CC50,HEK293,> 300 µM
same,solubility,[2],46900 µM
same,Activity,[7],Non-Toxic
same,"remaining at 2 h, 10 µM",[8],111%
CCOC(=O)c1ncn2c1C(C)(C)N=C(c1ccccc1F)c1cc(Br)ccc1-2,Activity,[1],78%
same,CC50,HEK293,> 150 µM
same,solubility,[2],103 µM
O=C1Nc2ccc(Br)cc2C(c2ccccc2F)=NC12CCC2,Activity,[1],71%
same,CC50,HEK293,> 150 µM
same,solubility,[2],109 µM
CCOC(=O)c1ncn2c1C1(CC1)N=C(c1ccccc1F)c1cc(Cl)ccc1-2,Activity,[1],34%
same,CC50,HEK293,> 150 µM
same,solubility,[2],54 µM
C#Cc1ccc2c(c1)C(c1ccccc1F)=NC1(CC1)C1C(C(=O)OCC)N=CN21 (stereo not given),Activity,[1],56%
same,CC50,HEK293,> 150 µM
same,solubility,[2],53 µM
O=C(O)c1ncn2c1C1(CCCC1)N=C(c1ccccc1F)c1cc(Br)ccc1-2,"remaining at 2 h, 10 µM",[3],114%
same,Activity,[1],2%
same,Activity,Mus musculus,inactive
same,"remaining at 2 h, 10 µM",[4],92%
same,"remaining at 2 h, 10 µM",[5],96%
same,CC50,HEK293,> 300 µM
same,solubility,[2],46700 µM
same,Activity,[7],Non-Toxic
same,"remaining at 2 h, 10 µM",[8],117%
O=C1Nc2ccc(Cl)cc2C(c2ccccc2F)=NC12CC2,Activity,[1],90%
same,CC50,HEK293,> 150 µM
same,solubility,[2],39 µM
CCOC(=O)c1ncn2c1C1(CCCC1)N=C(c1ccccc1F)c1cc(Br)ccc1-2,Activity,[1],19%
same,CC50,HEK293,106 µM
same,solubility,[2],144 µM
CCOC(=O)c1ncn2c1C1(CC1)N=C(c1ccccc1F)c1cc(Br)ccc1-2,Activity,[1],94%
same,CC50,HEK293,> 120 µM
same,solubility,[2],141 µM
CCOC(=O)c1ncn2c1C1(CC1)N=C(c1ccccc1F)c1cc(C3CC3)ccc1-2,Activity,[1],22%
same,CC50,HEK293,> 120 µM
same,solubility,[2],96 µM
O=C(O)c1ncn2c1C1(CC1)N=C(c1ccccc1F)c1cc(C3CC3)ccc1-2,"remaining at 2 h, 10 µM",[3],107%
same,Activity,[1],58%
same,"remaining at 2 h, 10 µM",[4],95%
same,"remaining at 2 h, 10 µM",[5],96%
same,CC50,HEK293,> 300 µM
same,solubility,[2],12800 µM
same,Activity,[7],Non-Toxic
same,"remaining at 2 h, 10 µM",[8],102%
CCC1N=C(c2ccccc2F)c2cc(Br)ccc2NC1=O (racemic),Activity,[1],95%
same,CC50,HEK293,> 150 µM
same,IC50,[6],134 µM
same,solubility at 24 h,[2],397 µM
O=C1Nc2ccc(Br)cc2C(c2ccccc2F)=NC12CCCCC2,Activity,[1],33%
same,CC50,HEK293,87 µM
same,solubility,[2],94 µM
C#Cc1ccc2c(c1)C(c1ccccc1F)=NC1(CC1)c1c(C(=O)O)ncn1-2,"remaining at 2 h, 10 µM",[3],106%
same,Activity,[1],55%
same,Activity,Mus musculus,Active
same,Activity,Trachea,Active
same,"remaining at 2 h, 10 µM",[4],113%
same,"remaining at 2 h, 10 µM",[5],93%
same,CC50,HEK293,> 300 µM
same,solubility,[2],40300 µM
same,Activity,[7],Non-Toxic
same,"remaining at 2 h, 10 µM",[8],108%
O=C1Nc2ccc(Br)cc2C(c2ccccc2F)=NC12CCCC2,Activity,[1],13%
same,CC50,HEK293,> 120 µM
same,solubility,[2],98 µM
O=C1Nc2ccc(Br)cc2C(c2ccccc2F)=NC12CC2,Activity,[1],97%
same,CC50,HEK293,> 150 µM
same,solubility,[2],321 µM
O=C(O)c1ncn2c1C1(CCC1)N=C(c1ccccc1F)c1cc(Br)ccc1-2,Stability,"[3]; s9, 2 h, 10 µM",122%
same,Activity,[1],59%
same,Activity,Mus musculus,inactive
same,"remaining at 2 h, 10 µM",[4],91%
same,"remaining at 2 h, 10 µM",[5],113%
same,CC50,HEK293,> 300 µM
same,IC50,[6],1830 µM
same,solubility,[2],58700 µM
same,Activity,[7],Non-Toxic
same,"remaining at 2 h, 10 µM",[8],90%
O=C(O)c1ncn2c1C1(CC1)N=C(c1ccccc1F)c1cc(Br)ccc1-2,"remaining at 2 h, 10 µM",[3],104%
same,Activity,[1],97%
same,Activity,Mus musculus,Active
same,Activity,Trachea,Active
same,"remaining at 2 h, 10 µM",[4],90%
same,"remaining at 2 h, 10 µM",[5],69%
same,CC50,HEK293,> 300 µM
same,IC50,[6],9 µM
same,solubility,[2],8200 µM
same,Activity,[7],Non-Toxic
same,"remaining at 2 h, 10 µM",[8],120%
O=C(O)c1ncn2c1C1(CC1)N=C(c1ccccc1F)c1cc(Cl)ccc1-2,"remaining at 2 h, 10 µM",[3],103%
same,Activity,[1],18%
same,"remaining at 2 h, 10 µM",[4],98%
same,"remaining at 2 h, 10 µM",[5],103%
same,CC50,HEK293,> 300 µM
same,solubility,[2],36200 µM
same,Activity,[7],Non-Toxic
same,"remaining at 2 h, 10 µM",[8],101%
CC1(C)N=C(c2ccccc2F)c2cc(Br)ccc2NC1=O,Activity,[1],70%
same,CC50,HEK293,> 150 µM
same,solubility,[2],319 µM
CCOC(=O)c1ncn2c1C1(CCC1)N=C(c1ccccc1F)c1cc(Br)ccc1-2,Activity,[1],83%
same,CC50,HEK293,> 120 µM
same,solubility,[2],186 µM

# — ChEMBL document CHEMBL5331136, “Design, Synthesis, and Biological Evaluation of Novel Spiro Imidazobenzodiazepines to Identify Improved Inhaled Bronchodilators” (J Med Chem, 2023)
